The source of these data is ChEMBL document CHEMBL1137348, “Determination of the binding mode of thienopyrimidinedione antagonists to the human gonadotropin releasing hormone receptor using structure-activity relationships, site-directed mutagenesis, and homology modeling” (J Med Chem, 2006).

In experiment [1] the target is Gonadotropin-releasing hormone receptor (Homo sapiens, UniProt P30968, H306A). Put plainly: Displacement of [His5, D-Tyr6]GnRH from GnRHR H306A mutant expressed in COS7 cells. It counts as cell-based, COS-7. The method, boiled down:
(§1)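 Human GnRH-R mutants (all in F272(6.40)L background) electroporated into COS-7 cells. Membranes taken 36-48 h later and lysed by nitrogen cavitation. Shaken 2 h at room temperature, then filtered and scintillation counted.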

For experiment [2], the target named is Gonadotropin-releasing hormone receptor (Homo sapiens, UniProt P30968, D302A). Briefly: Displacement of [His5, D-Tyr6]GnRH from GnRHR D302A mutant expressed in COS7 cells. It counts as cell-based, COS-7. Summed up:
as §1

Experiment [3] concerns the target Gonadotropin-releasing hormone receptor (Homo sapiens, UniProt P30968, L300A). Put plainly: Displacement of [His5, D-Tyr6]GnRH from GnRHR L300A mutant expressed in COS7 cells. It counts as cell-based, COS-7. Summed up:
as §1

For experiment [4], the target named is Gonadotropin-releasing hormone receptor (Homo sapiens, UniProt P30968, F309L). Briefly: Displacement of [His5, D-Tyr6]GnRH from GnRHR F309L mutant expressed in COS-7 cells. It counts as cell-based. The method, boiled down: as §1
Experiment [5] addresses Gonadotropin-releasing hormone receptor (Homo sapiens, UniProt P30968, N27A). Put plainly: Displacement of [His5, D-Tyr6]GnRH from GnRHR N27A mutant expressed in COS7 cells. It counts as cell-based, COS-7. The method, boiled down:
as §1

The target in experiment [6] is Gonadotropin-releasing hormone receptor (Homo sapiens, UniProt P30968, F309Q). Briefly: Displacement of [His5, D-Tyr6]GnRH from GnRHR F309Q mutant expressed in COS7 cells. It counts as cell-based, COS-7. Summed up: as §1
For experiment [7], the target named is Gonadotropin-releasing hormone receptor (Homo sapiens, UniProt P30968, Y284L). Put plainly: Displacement of [His5, D-Tyr6]GnRH from GnRHR Y284L mutant expressed in COS7 cells. The format is cell-based, COS-7. Summed up: as §1
The target in experiment [8] is Gonadotropin-releasing hormone receptor (Homo sapiens, UniProt P30968, D302N). Put plainly: Displacement of [His5, D-Tyr6]GnRH from GnRHR D302N mutant expressed in COS7 cells. It counts as cell-based, COS-7. Summed up:
as §1

Experiment [9] addresses Gonadotropin-releasing hormone receptor (Homo sapiens, UniProt P30968, Y290L). Put plainly: Displacement of [His5, D-Tyr6]GnRH from GnRHR Y290L mutant expressed in COS7 cells. The format is cell-based, COS-7. Summed up: as §1
The target in experiment [10] is Gonadotropin-releasing hormone receptor (Homo sapiens, UniProt P30968, Q208E). Put plainly: Displacement of [His5, D-Tyr6]GnRH from GnRHR Q208E mutant expressed in COS7 cells. The format is cell-based, COS-7. The method, boiled down:
as §1

The target of experiment [11] is Gonadotropin-releasing hormone receptor (Homo sapiens, UniProt P30968, F272L). Put plainly: Displacement of [125I]-His5, D-Tyr6]GnRH from GnRHR F272L mutant expressed in COS7 cells. The format is cell-based, COS-7. Summed up:
as §1

The target of experiment [12] is Gonadotropin-releasing hormone receptor (Homo sapiens, UniProt P30968, H306E). Briefly: Displacement of [His5, D-Tyr6]GnRH from GnRHR H306E mutant expressed in COS7 cells. It counts as cell-based, COS-7. Summed up: as §1
The target of experiment [13] is Gonadotropin-releasing hormone receptor (Homo sapiens, UniProt P30968, M24I). Briefly: Displacement of [His5, D-Tyr6]GnRH from GnRHR M24I mutant expressed in COS7 cells. The format is cell-based, COS-7. The method, boiled down:
as §1

Experiment [14] concerns the target Gonadotropin-releasing hormone receptor (Homo sapiens, UniProt P30968, F313L). Put plainly: Displacement of [His5, D-Tyr6]GnRH from GnRHR F313L mutant expressed in COS7 cells. It counts as cell-based, COS-7. Summed up: as §1

Gonadotropin-releasing hormone receptor (Homo sapiens, UniProt P30968, Y284L), sequence (P30968 whole entry Y284L): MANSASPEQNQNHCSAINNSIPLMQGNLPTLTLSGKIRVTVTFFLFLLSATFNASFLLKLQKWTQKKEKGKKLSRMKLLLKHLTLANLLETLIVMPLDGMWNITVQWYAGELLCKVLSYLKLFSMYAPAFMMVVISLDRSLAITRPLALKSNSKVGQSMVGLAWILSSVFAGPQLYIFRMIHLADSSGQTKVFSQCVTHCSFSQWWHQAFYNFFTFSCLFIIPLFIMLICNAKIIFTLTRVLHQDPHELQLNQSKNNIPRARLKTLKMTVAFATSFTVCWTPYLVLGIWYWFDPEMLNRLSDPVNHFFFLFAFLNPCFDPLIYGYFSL
Gonadotropin-releasing hormone receptor (Homo sapiens, UniProt P30968, F309L), sequence (P30968 whole entry F309L): as the sequence (P30968 whole entry Y284L) above, with L284Y, F309L counted along it
Gonadotropin-releasing hormone receptor (Homo sapiens, UniProt P30968, L300A), sequence (P30968 whole entry L300A): as the sequence (P30968 whole entry Y284L) above, with L284Y, L300A counted along it
Gonadotropin-releasing hormone receptor (Homo sapiens, UniProt P30968, F272L), sequence (P30968 whole entry F272L): as the sequence (P30968 whole entry Y284L) above, with F272L, L284Y counted along it
Gonadotropin-releasing hormone receptor (Homo sapiens, UniProt P30968, Y290L), sequence (P30968 whole entry Y290L): as the sequence (P30968 whole entry Y284L) above, with L284Y, Y290L counted along it
Gonadotropin-releasing hormone receptor (Homo sapiens, UniProt P30968, D302A), sequence (P30968 whole entry D302A): as the sequence (P30968 whole entry Y284L) above, with L284Y, D302A counted along it
Gonadotropin-releasing hormone receptor (Homo sapiens, UniProt P30968, N27A), sequence (P30968 whole entry N27A): as the sequence (P30968 whole entry Y284L) above, with N27A, L284Y counted along it
Gonadotropin-releasing hormone receptor (Homo sapiens, UniProt P30968, M24I), sequence (P30968 whole entry M24I): as the sequence (P30968 whole entry Y284L) above, with M24I, L284Y counted along it
Gonadotropin-releasing hormone receptor (Homo sapiens, UniProt P30968, H306E), sequence (P30968 whole entry H306E): as the sequence (P30968 whole entry Y284L) above, with L284Y, H306E counted along it
Gonadotropin-releasing hormone receptor (Homo sapiens, UniProt P30968, Q208E), sequence (P30968 whole entry Q208E): as the sequence (P30968 whole entry Y284L) above, with Q208E, L284Y counted along it
Gonadotropin-releasing hormone receptor (Homo sapiens, UniProt P30968, F313L), sequence (P30968 whole entry F313L): as the sequence (P30968 whole entry Y284L) above, with L284Y, F313L counted along it
Gonadotropin-releasing hormone receptor (Homo sapiens, UniProt P30968, F309Q), sequence (P30968 whole entry F309Q): as the sequence (P30968 whole entry Y284L) above, with L284Y, F309Q counted along it
Gonadotropin-releasing hormone receptor (Homo sapiens, UniProt P30968, H306A), sequence (P30968 whole entry H306A): as the sequence (P30968 whole entry Y284L) above, with L284Y, H306A counted along it
Gonadotropin-releasing hormone receptor (Homo sapiens, UniProt P30968, D302N), sequence (P30968 whole entry D302N): as the sequence (P30968 whole entry Y284L) above, with L284Y, D302N counted along it

With `CN(Cc1ccccc1)Cc1c(-c2ccc(NC(=O)c3ccccc3)cc2)sc2c1c(=O)n(-c1ccccc1)c(=O)n2Cc1c(F)cccc1F`, the half-inhibitory concentration (IC50) (usually the concentration at which inhibition is half-maximal) came out at 400 nM in [1]; 15 nM in experiment [2]; 22 nM in experiment [3]; 100 nM in experiment [4]; 26 nM in [5]; 220 nM in experiment [6]. In addition, the IC50 came to 1500 nM in experiment [7]; 13 nM in experiment [8]; 20 nM in [9]; 31 nM in experiment [10]; 6 nM in experiment [11]; 800 nM in experiment [12]. Also, the IC50 worked out at 380 nM in experiment [13] and 400 nM in [14].
In the case of `CC(=O)Nc1ccc(-c2sc3c(c2CN(C)Cc2ccccc2)c(=O)n(-c2ccccc2)c(=O)n3Cc2c(F)cccc2F)cc1`, the IC50 was 1700 nM in experiment [1]; 210 nM in [2]; 240 nM in [3]; 1100 nM in [4]; 31 nM in experiment [5]; 2400 nM in experiment [6]. Further, the IC50 in experiment [7] came to 4400 nM; in [8], 160 nM; in experiment [9], 52 nM; in [10] it was 230 nM; in experiment [11], 29 nM; in experiment [12], 1600 nM. In addition, the IC50 in experiment [13] was 2300 nM; in experiment [14], 2000 nM.
Regarding `CN(CCc1ccccn1)Cc1c(-c2ccc([N+](=O)[O-])cc2)sc2c1c(=O)n(-c1ccccc1)c(=O)n2Cc1c(F)cccc1F`, the IC50 worked out at 240 nM in [1]; 58 nM in [2]; 110 nM in [3]; 2650 nM in experiment [4]; 200 nM in [5]; 3600 nM in [6]. The IC50 in [7] turned out to be 2000 nM; in [8], 40 nM; in experiment [9], 900 nM; in [10], 450 nM; in experiment [11] it was 52 nM; in experiment [12] it was 400 nM. Also, the IC50 in [13] is more than 10000 nM; in [14], 4500 nM.
For the compound `CN(Cc1ccccc1)Cc1c(-c2ccc(NC3=NCCN3)cc2)sc2c1c(=O)n(-c1ccccc1)c(=O)n2Cc1c(F)cccc1F`, the IC50 in experiment [1] is 4400 nM; in [2], 3300 nM; in experiment [3] it was 1020 nM; in experiment [4], 1800 nM; in experiment [5], 480 nM; in experiment [6], 5200 nM. Besides, the IC50 in experiment [7] came out at 5000 nM; in [8], 2100 nM; in experiment [9] it was 350 nM; in experiment [10], 1400 nM; in [11], 240 nM; in experiment [12], 800 nM. For the same compound, the IC50 in experiment [13] and in experiment [14] was more than 10000 nM each time.
Consider `CN(Cc1ccccc1)Cc1c(-c2ccc(NC(=O)NCc3ccccc3)cc2)sc2c1c(=O)n(-c1ccccc1)c(=O)n2Cc1c(F)cccc1F`, for which the IC50 came out at 600 nM in [1]; 1100 nM in experiment [2]; 190 nM in experiment [3]; 900 nM in experiment [4]; 30 nM in experiment [5]; 1200 nM in [6]. In addition, the IC50 in [7] worked out at 6000 nM; in experiment [8] it was 500 nM; in experiment [9], 70 nM; in [10], 70 nM; in experiment [11], 20 nM; in experiment [12], 4000 nM. The IC50 turned out to be 390 nM in [13] and 1400 nM in experiment [14].
In the case of `CN(CCc1ccccc1)Cc1c(-c2ccc([N+](=O)[O-])cc2)sc2c1c(=O)n(-c1ccccc1)c(=O)n2Cc1c(F)cccc1F`, the IC50 in [1] was 3300 nM; in [2], 1600 nM; in [3] it was more than 10000 nM; in experiment [4], more than 10000 nM; in experiment [5] it was 1300 nM; in [6] it was more than 10000 nM. For the same compound, the IC50 in experiment [7] was more than 10000 nM; in experiment [8], 1900 nM; in experiment [9], 1900 nM; in experiment [10], 5000 nM; in experiment [11], 1100 nM; in [12] it was 7100 nM. Besides, the IC50 in experiment [13] and in experiment [14] was more than 10000 nM throughout.
For the compound `CN(Cc1ccccc1)Cc1c(-c2ccc(N)cc2)sc2c1c(=O)n(-c1ccccc1)c(=O)n2Cc1c(F)cccc1F`, the IC50 is 710 nM in [1]; 390 nM in [2]; 1600 nM in experiment [3]; 950 nM in [4]; 370 nM in experiment [5]; more than 10000 nM in experiment [6]. Also, the IC50 was more than 10000 nM in experiment [7]; 530 nM in experiment [8]; 390 nM in experiment [9]; 1500 nM in experiment [10]; 210 nM in [11]; 500 nM in experiment [12]. For the same compound, the IC50 is 4000 nM in experiment [13] and more than 10000 nM in experiment [14].
Consider `CN(Cc1ccccc1)Cc1c(-c2ccc([N+](=O)[O-])cc2)sc2c1c(=O)n(-c1ccccc1)c(=O)n2Cc1c(F)cccc1F`, for which the IC50 in [1] is 3000 nM; in [2], 1900 nM; in experiment [3], more than 10000 nM; in [4], more than 10000 nM; in experiment [5] it was 1600 nM; in experiment [6] it was more than 10000 nM. Further, the IC50 is more than 10000 nM in experiment [7]; 1400 nM in [8]; 1100 nM in [9]; more than 10000 nM in experiment [10]; 600 nM in experiment [11]; more than 10000 nM in experiment [12]. Besides, the IC50 in experiment [13] and in experiment [14] was more than 10000 nM each time.
